Data: ChEMBL document CHEMBL1132694, “Discovery and structure-activity relationships of imidazole-containing tetrahydrobenzodiazepine inhibitors of farnesyltransferase” (J Med Chem, 1999)

Assays:
[1] = biological target: T1, Protein farnesyltransferase (Homo sapiens, UniProt P49354+P49356); test: Inhibitory activity against human purified recombinant farnesyltransferase (hFT); assay type: protein-complex assay
Method in brief: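 Purified (>90%) recombinant human FT at 0.3 nM, with 10 μM ZnCl2. Activity was measured as incorporation of tritium from [3H]farnesyl pyrophosphate into recombinant human H-Ras. Result reported as IC50.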

Rat1 = test: Inhibition of anchorage independent growth of H-Ras transformed Rat-1 cells.; assay type: functional, cell-based
[2] = biological target: T1, Protein farnesyltransferase; test: Phenotypic reversion of H-Ras transformed NIH3T3 cells by the compound at a concentration of 10 uM; assay type: functional, cell-based; details: Mus musculus
[3] = biological target: T1, Protein farnesyltransferase; test: Phenotypic reversion of H-Ras transformed NIH3T3 cells at 1.25 uM; assay type: functional, cell-based; details: Mus musculus
[4] = biological target: T1, Protein farnesyltransferase; test: Phenotypic reversion of H-Ras transformed NIH3T3 cells at 5 uM.; assay type: functional, cell-based; details: Mus musculus
Mus musculus [5] = test: In vivo antitumor activity against Rat-1 tumors in mice at 10 mg/kg; assay type: functional
Method in brief: (§1)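 Female athymic Balb/c-background mice (18-22 g) were implanted ip with 1 × 10^6 in vitro-propagated H-Ras-transformed Rat-1 fibroblasts. Dosing was ip, once daily for 7 days from day 1, with compound in 10% ethanol/sterile water given within 1 h of dissolution. Groups were typically 6 treated and 8 control mice. Read-out was median survival as %T/C, with ≥125% counted active (Gehan's generalized Wilcoxon test).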

[6] = biological target: T1, Protein farnesyltransferase; test: Inhibition of human purified recombinant farnesyltransferase (hFT) at 15 uM; assay type: protein-complex assay
[7] = biological target: T1, Protein farnesyltransferase; test: Phenotypic reversion of H-Ras transformed NIH3T3 cells at 1.25/5 uM.; assay type: functional, cell-based; details: Mus musculus
Mus musculus [8] = test: In vivo antitumor activity against Rat-1 tumors in mice at 90 mg/kg; assay type: functional; method in brief: as §1
[9] = biological target: T1, Protein farnesyltransferase; test: Inhibition of human purified recombinant farnesyltransferase (hFT) at 90 uM; assay type: protein-complex assay
Mus musculus [10] = test: In vivo antitumor activity against Rat-1 tumors in mice at 30 mg/kg; assay type: functional; method in brief: as §1

SMILES	IC50 [1]	EC50 (Rat1)	Reversion activity [3]	Reversion activity [4]	other results
O=C(c1cccc2ccccc12)N1CCN(Cc2cnc[nH]2)Cc2ccccc21	2800 nM				
O=C(c1cccc2ccccc12)N1CCN(Cc2cnc[nH]2)c2ccc(-c3ccccc3)cc2C1	95 nM				
O=C(c1cccc2ccccc12)N1CCN(Cc2c[nH]cn2)c2ccccc2C1	460 nM	6000 nM			Reversion activity [2]: 0%
COc1ccc2ccccc2c1C(=O)N1CCN(Cc2cnc[nH]2)c2ccc(-c3ccccc3)cc2C1	58 nM				
COc1ccc2ccccc2c1C(=O)N1CCN(Cc2c[nH]cn2)c2ccc(-c3ccccc3)cc2C1		550 nM	85%	95%	
CC(=O)Nc1ccc2c(c1)N(Cc1c[nH]cn1)CCN(C(=O)c1cccc3ccccc13)C2			0%	0%	
O=C(Cc1ccccc1Oc1ccccc1)N1CCN(Cc2c[nH]cn2)c2ccccc2C1	700 nM				
COCC[C@H]1CN(C(=O)c2cccc3ccccc23)CCN1C(=O)Cc1cnc[nH]1	34000 nM				
O=C(c1ccccc1-c1ccccc1)N1CCN(Cc2c[nH]cn2)c2ccccc2C1		700 nM			Reversion activity [2]: 25%
O=C(c1ccccc1SCCO)N1CCN(Cc2c[nH]cn2)c2ccc(-c3ccccc3)cc2C1		200 nM	0%	90%	
COCC[C@H]1CN(C(=O)c2cccc3ccccc23)CCN1CCCc1c[nH]cn1	10000 nM				
O=S(=O)(c1cccc2ccccc12)N1CCN(Cc2c[nH]cn2)c2ccc(-c3ccccc3)cc2C1	426 nM		0%	25%	
O=C(Nc1ccc2c(c1)N(Cc1c[nH]cn1)CCN(C(=O)c1cccc3ccccc13)C2)OC1CCCCC1		110 nM	40%	95%	
O=C(Nc1ccc2c(c1)N(Cc1c[nH]cn1)CCN(C(=O)c1cccc3ccccc13)C2)NC1CCCCC1	35.5 nM	4000 nM	0%	0%	
O=C(Nc1ccc2c(c1)N(Cc1c[nH]cn1)CCN(C(=O)c1cccc3ccccc13)C2)C1CCCCC1	18.1 nM	340 nM	0%	45%	T/C (Mus musculus [5]): 138%
O=C(Nc1ccc2c(c1)N(Cc1cnc[nH]1)CCN(C(=O)c1cccc3ccccc13)C2)OC1CCCCC1	28 nM				
O=C(c1cccc2ccccc12)N1CCN(Cc2c[nH]cn2)c2cc(NS(=O)(=O)c3ccccc3)ccc2C1	249 nM	11000 nM	0%	0%	
O=C(c1ccccc1OC(F)(F)F)N1CCN(Cc2cnc[nH]2)c2ccc(-c3ccncc3)cc2C1	24 nM				
O=C(c1cccc2ccccc12)N1CCN(Cc2cnc[nH]2)c2cc(Cl)ccc2C1	540 nM				
O=C(c1cccc2ccccc12)N1CCN(Cc2c[nH]cn2)c2ccc(-c3cccnc3)cc2C1	145 nM	1000 nM	0%	70%	

SMILES	IC50 [1]	EC50 (Rat1)	Reversion activity [3]	Reversion activity [4]	other results
COc1ccc(C(=O)C(=O)N2CCN(Cc3c[nH]cn3)c3ccc(-c4ccccc4)cc3C2)cc1		900 nM	0%	90%	
O=C(c1cccc2ccccc12)N1CCN(Cc2c[nH]cn2)c2ccc(Br)cc2C1			0%	5%	
NCCc1nc(CN2CCN(C(=O)c3cccc4ccccc34)Cc3ccccc32)c[nH]1	1300 nM				
COC(=O)c1ccccc1S(=O)(=O)N1CCN(Cc2c[nH]cn2)c2ccccc2C1	720 nM	1600 nM			
O=C(c1ccccc1OC(F)(F)F)N1CCN(Cc2c[nH]cn2)c2ccc(-c3ccncc3)cc2C1		160 nM	85%	95%	
O=C(OCc1ccccc1)N1CCN(Cc2c[nH]cn2)c2ccc(-c3ccccc3)cc2C1				0%	inhibition [6]: 55%; Reversion activity [7]: 0%
Nc1ccc2c(c1)N(Cc1cnc[nH]1)CCN(C(=O)c1cccc3ccccc13)C2	1000 nM	2400 nM			
O=C(c1cccc2ccccc12)N1CCN(Cc2c[nH]cn2)Cc2ccccc21		3000 nM			Reversion activity [2]: 0%
c1ccc(-c2ccc3c(c2)CN(Cc2cccc4ccccc24)CCN3Cc2cnc[nH]2)cc1	2970 nM				
O=C(c1cccc2ccccc12)N1CCN(Cc2c[nH]cn2)c2ccc(C3CCCCC3)cc2C1			0%	20%	
Cc1cccc2c1N(Cc1c[nH]cn1)CCN(C(=O)c1cccc3ccccc13)C2	350 nM	12000 nM	0%	35%	
COCC[C@H]1CN(C(=O)c2cccc3ccccc23)CCN1Cc1c[nH]cn1	1300 nM				
O=C(c1ccccc1-c1ccccc1)N1CCN(Cc2cnc[nH]2)c2ccccc2C1	320 nM				
O=C(c1cccc2ccccc12)N1CCN(Cc2ncc[nH]2)c2ccccc2C1	21000 nM				
O=C(N1CCN(Cc2cnc[nH]2)c2ccccc2C1)N(c1ccccc1)c1ccccc1	1200 nM				
COc1ccc(C(=O)C(=O)N2CCN(Cc3cnc[nH]3)c3ccc(-c4ccccc4)cc3C2)cc1	91 nM				
NCc1ncc(CN2CCN(C(=O)c3cccc4ccccc34)Cc3ccccc32)[nH]1	840 nM				
O=C(c1cccc2ccccc12)N1CCN(Cc2cncn2Cc2ccccc2)c2ccccc2C1	1100 nM				
O=C(c1cccc2ccccc12)N1CCN(Cc2c[nH]cn2)c2ccc(-c3ccncc3)cc2C1	15.4 nM	200 nM	60%	95%	T/C (Mus musculus [8]): 108%
c1ccc(-c2ccc3c(c2)CN(Cc2cccc4ccccc24)CCN3Cc2c[nH]cn2)cc1			0%	0%	

SMILES	IC50 [1]	EC50 (Rat1)	Reversion activity [3]	Reversion activity [4]	other results
O=C(c1cccc2ccccc12)N1CCN(Cc2cnc[nH]2)c2ccc(Br)cc2C1	228 nM				
N#CN=C(Nc1ccc(Cl)cc1)N1CCN(Cc2cnc[nH]2)c2ccc(-c3ccccc3)cc2C1	1420 nM				
O=C(Nc1ccc2c(c1)N(Cc1c[nH]cn1)CCN(C(=O)c1cccc3ccccc13)C2)c1ccccc1	28.5 nM	300 nM	0%	75%	T/C (Mus musculus [8]): 128%
O=C(c1cccc2ccccc12)N1CCN(CCCc2ncc[nH]2)c2ccccc2C1	590 nM				
O=S(=O)(c1cccc2ccccc12)N1CCN(Cc2c[nH]cn2)c2ccccc2C1	480 nM				
O=C(N1CCN(Cc2cnc[nH]2)c2ccc(-c3ccccc3)cc2C1)N1CCCc2ccccc21	205 nM				
N#C/N=C(/Nc1ccc(Cl)cc1)N1CCN(Cc2c[nH]cn2)c2ccc(-c3ccccc3)cc2C1			0%	5%	
O=C(c1cccc2ccccc12)N1CCN(Cc2cnc[nH]2)c2ccc(C3CCCCC3)cc2C1	186 nM				
CC(=O)Nc1ccc2c(c1)N(Cc1cnc[nH]1)CCN(C(=O)c1cccc3ccccc13)C2	168 nM				
O=C(c1cccc2ccccc12)N1CCN(Cc2c[nH]cn2)c2ccc(-c3ccccn3)cc2C1	177 nM		0%	0%	
c1ccc(-c2ccc3c(c2)CN(c2nnnn2-c2ccccc2)CCN3Cc2c[nH]cn2)cc1			0%	0%	
O=C(N1CCN(Cc2c[nH]cn2)c2ccc(-c3ccccc3)cc2C1)N1CCCc2ccccc21			0%	40%	
COCC[C@H]1CN(C(=O)c2cccc3ccccc23)CCN1CCc1c[nH]cn1	3200 nM				
c1ccc(-c2ccc3c(c2)CN(c2nnnn2-c2ccccc2)CCN3Cc2cnc[nH]2)cc1	702 nM				
O=C(c1ccccc1SCCO)N1CCN(Cc2cnc[nH]2)c2ccc(-c3ccccc3)cc2C1	124 nM				
COCC[C@H]1CN(C(=O)c2cccc3ccccc23)CCN1C(=O)CCc1cnc[nH]1	27000 nM				
COCC[C@H]1CN(C(=O)c2cccc3ccccc23)CCN1C(=O)c1c[nH]cn1					inhibition [9]: 51%
O=C(c1cccc2ccccc12)N1CCN(Cc2c[nH]cn2)c2ccc(-c3ccccc3)cc2C1		1600 nM	0%	90%	T/C (Mus musculus [5]): 136%; T/C (Mus musculus [10]): 96%
O=C(c1ccccc1NCc1ccccc1)N1CCN(Cc2cnc[nH]2)c2ccccc2C1	600 nM	2400 nM			
O=C(c1cccc2ccccc12)N1CCN(CCc2c[nH]cn2)c2ccccc2C1	340 nM				Reversion activity [2]: 20%
